Active and inactive are the calls of the source. The calls are words filed in the database; no cut-off is given here.
Key:
[1] = biological target: Tyrosine-protein kinase ABL1 (Homo sapiens, UniProt P00519); test: Inhibition of recombinant human His-tagged full length ABL1 allosteric site expressed in baculovirus expression system by TR-FRET assay
[2] = biological target: Baculoviral IAP repeat-containing protein 2 (Homo sapiens, UniProt Q13490); test: Inhibition of recombinant human His-tagged cIAP1 (Leu250 to Gly350 residues) expressed in Escherichia coli by TR-FRET assay
Sequence of Baculoviral IAP repeat-containing protein 2 (Q13490 whole entry): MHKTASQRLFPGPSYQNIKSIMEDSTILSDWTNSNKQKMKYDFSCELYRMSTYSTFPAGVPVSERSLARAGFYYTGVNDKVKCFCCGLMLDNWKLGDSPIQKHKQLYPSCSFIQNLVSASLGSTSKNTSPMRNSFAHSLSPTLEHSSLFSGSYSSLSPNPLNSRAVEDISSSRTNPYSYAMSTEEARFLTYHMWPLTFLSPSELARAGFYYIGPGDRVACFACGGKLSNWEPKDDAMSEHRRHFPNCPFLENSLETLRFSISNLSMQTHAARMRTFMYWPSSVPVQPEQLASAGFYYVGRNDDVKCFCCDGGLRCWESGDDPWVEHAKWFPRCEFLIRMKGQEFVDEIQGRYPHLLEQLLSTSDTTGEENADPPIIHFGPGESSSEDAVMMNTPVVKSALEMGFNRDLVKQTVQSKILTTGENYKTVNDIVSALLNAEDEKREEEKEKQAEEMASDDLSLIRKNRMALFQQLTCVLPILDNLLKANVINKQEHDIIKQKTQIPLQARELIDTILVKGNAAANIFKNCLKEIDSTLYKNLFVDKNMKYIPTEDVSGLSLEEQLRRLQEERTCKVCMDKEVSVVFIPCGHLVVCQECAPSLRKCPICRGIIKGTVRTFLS

[3] = biological target: Baculoviral IAP repeat-containing protein 3 (Homo sapiens, UniProt Q13489); test: Inhibition of recombinant human His-tagged cIAP2 (Gln238 to Ser349 residues) expressed in Escherichia coli by TR-FRET assay
Sequence of Baculoviral IAP repeat-containing protein 3 (Q13489 whole entry): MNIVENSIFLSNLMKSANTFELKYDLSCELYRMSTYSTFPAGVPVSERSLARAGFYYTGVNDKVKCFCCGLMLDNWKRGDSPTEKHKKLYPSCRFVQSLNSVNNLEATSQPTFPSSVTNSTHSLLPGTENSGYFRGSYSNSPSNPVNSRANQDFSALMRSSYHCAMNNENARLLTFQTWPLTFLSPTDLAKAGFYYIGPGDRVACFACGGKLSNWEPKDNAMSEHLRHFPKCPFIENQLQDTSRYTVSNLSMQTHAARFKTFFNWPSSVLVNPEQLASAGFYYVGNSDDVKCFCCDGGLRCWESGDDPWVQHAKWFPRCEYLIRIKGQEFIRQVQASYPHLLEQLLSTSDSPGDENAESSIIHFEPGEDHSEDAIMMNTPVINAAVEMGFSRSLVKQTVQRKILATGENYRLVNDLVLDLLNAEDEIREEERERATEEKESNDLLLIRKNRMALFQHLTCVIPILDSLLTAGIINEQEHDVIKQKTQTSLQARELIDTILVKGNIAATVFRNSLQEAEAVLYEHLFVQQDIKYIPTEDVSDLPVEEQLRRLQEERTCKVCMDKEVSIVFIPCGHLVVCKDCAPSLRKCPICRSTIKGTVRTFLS

[4] = biological target: E3 ubiquitin-protein ligase XIAP (Homo sapiens, UniProt P98170); test: Inhibition of recombinant human His-tagged XIAP (Asn252 to Thr356 residues) expressed in Escherichia coli by TR-FRET assay
Sequence of E3 ubiquitin-protein ligase XIAP (P98170 whole entry): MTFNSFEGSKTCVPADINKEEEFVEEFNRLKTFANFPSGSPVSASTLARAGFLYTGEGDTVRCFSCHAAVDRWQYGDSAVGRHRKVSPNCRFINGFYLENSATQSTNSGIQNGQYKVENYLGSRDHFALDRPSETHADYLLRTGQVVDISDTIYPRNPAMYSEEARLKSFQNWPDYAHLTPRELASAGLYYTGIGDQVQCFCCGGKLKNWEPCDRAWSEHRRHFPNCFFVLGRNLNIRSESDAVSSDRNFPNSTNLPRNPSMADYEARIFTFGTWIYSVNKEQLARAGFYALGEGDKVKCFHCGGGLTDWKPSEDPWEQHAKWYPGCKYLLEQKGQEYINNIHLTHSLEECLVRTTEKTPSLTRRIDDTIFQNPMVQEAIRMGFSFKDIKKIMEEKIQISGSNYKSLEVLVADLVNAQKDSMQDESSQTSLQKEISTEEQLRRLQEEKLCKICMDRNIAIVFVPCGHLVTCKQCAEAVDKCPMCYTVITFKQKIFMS

[5] = biological target: Baculoviral IAP repeat-containing protein 2/Tyrosine-protein kinase ABL1/Breakpoint cluster region protein (Homo sapiens) (UniProt P00519+P11274+Q13490); test: Induction of cIAP1-mediated BCR-ABL degradation in human K562 cells at 100 nM after 6 hrs by Western blot analysis relative to beta-actin; type: cell-based
Sequence of Baculoviral IAP repeat-containing protein 2/Tyrosine-protein kinase ABL1/Breakpoint cluster region protein (Homo sapiens) (P00519 whole entry, looked up): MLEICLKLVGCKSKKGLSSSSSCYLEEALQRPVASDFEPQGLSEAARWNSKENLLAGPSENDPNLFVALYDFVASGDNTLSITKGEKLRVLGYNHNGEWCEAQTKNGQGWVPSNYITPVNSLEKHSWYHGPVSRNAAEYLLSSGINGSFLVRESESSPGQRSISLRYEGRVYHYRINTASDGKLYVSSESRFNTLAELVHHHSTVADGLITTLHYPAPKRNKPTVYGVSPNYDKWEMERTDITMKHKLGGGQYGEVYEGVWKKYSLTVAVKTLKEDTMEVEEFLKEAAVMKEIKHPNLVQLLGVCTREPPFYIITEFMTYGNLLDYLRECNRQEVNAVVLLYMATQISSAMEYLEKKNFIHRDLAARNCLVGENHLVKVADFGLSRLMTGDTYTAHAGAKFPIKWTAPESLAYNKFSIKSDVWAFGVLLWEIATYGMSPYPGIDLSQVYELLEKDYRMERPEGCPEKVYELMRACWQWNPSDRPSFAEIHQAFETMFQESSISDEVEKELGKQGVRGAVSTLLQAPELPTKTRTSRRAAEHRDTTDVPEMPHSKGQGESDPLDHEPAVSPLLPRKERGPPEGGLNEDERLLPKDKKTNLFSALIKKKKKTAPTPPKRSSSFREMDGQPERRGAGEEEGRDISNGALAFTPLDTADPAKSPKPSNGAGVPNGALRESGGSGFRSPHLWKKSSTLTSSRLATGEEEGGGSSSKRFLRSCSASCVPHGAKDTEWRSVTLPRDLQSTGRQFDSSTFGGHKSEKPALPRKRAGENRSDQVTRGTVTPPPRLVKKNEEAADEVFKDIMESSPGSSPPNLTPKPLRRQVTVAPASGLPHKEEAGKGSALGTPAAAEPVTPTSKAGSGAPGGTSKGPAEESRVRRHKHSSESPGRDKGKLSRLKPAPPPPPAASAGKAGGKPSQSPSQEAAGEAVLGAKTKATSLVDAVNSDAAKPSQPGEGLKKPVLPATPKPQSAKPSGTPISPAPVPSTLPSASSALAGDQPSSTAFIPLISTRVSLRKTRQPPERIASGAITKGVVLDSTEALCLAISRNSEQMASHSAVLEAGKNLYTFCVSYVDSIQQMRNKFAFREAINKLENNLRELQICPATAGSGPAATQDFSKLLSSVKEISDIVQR
Sequence of Baculoviral IAP repeat-containing protein 2/Tyrosine-protein kinase ABL1/Breakpoint cluster region protein (Homo sapiens) (P11274 whole entry, looked up): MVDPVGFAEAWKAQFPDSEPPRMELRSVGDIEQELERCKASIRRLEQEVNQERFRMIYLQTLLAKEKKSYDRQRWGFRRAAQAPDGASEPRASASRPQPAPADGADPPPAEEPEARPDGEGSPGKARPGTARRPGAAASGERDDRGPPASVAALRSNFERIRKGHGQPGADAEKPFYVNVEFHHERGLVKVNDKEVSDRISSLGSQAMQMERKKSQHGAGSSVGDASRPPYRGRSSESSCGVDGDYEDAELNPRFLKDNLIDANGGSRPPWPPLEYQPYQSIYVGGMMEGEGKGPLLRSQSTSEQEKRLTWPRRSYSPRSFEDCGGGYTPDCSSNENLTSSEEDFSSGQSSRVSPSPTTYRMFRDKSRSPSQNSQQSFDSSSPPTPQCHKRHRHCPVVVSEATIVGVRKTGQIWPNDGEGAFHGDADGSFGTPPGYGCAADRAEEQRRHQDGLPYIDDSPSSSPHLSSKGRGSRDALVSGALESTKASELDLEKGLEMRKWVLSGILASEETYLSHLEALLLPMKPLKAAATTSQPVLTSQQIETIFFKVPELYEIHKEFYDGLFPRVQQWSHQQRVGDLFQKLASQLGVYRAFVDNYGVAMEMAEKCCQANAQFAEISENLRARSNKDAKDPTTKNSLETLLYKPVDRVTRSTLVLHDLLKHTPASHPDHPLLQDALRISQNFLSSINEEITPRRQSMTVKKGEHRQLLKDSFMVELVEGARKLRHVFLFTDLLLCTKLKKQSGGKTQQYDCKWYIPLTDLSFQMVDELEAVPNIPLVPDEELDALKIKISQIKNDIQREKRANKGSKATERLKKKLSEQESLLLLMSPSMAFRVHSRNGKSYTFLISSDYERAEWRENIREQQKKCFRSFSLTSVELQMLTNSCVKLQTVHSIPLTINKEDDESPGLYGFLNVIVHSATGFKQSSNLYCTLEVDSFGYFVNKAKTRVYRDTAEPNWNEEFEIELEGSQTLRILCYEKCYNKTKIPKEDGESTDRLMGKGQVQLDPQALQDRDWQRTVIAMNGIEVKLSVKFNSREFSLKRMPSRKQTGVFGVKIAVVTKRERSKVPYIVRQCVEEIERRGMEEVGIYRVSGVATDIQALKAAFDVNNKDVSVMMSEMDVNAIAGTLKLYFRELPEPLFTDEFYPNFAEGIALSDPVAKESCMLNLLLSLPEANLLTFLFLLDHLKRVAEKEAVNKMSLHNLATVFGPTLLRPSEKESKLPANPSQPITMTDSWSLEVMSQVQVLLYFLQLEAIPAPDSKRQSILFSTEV
Sequence of Baculoviral IAP repeat-containing protein 2/Tyrosine-protein kinase ABL1/Breakpoint cluster region protein (Homo sapiens) (Q13490 whole entry, looked up): as the sequence (Q13490 whole entry) above
Method in brief: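 K562 cells were treated for 6 h with test agent at graded concentrations, or with IAP ligand 4 at 10 μM as competitor. BCR-ABL was then immunoblotted. BCR-ABL band intensity was normalized to β-actin and expressed relative to a vehicle control set at 100. Means ± standard deviation, n = 3.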

[6] = biological target: T1, Bcr/Abl fusion protein (Homo sapiens) (UniProt P00519+P11274); test: Inhibition of BCR-ABL phosphorylation in human K562 cells at 100 nM after 6 hrs by Western blot analysis relative to beta-actin; type: cell-based
T1 sequence (P00519 whole entry, looked up, the tested form may be a part): as the sequence (P00519 whole entry, looked up) above
T1 sequence (P11274 whole entry, looked up, the tested form may be a part): as the sequence (P11274 whole entry, looked up) above

[7] = biological target: T1, Bcr/Abl fusion protein (Homo sapiens); test: Inhibition of BCR-ABL in human K562 cells assessed as reduction in STAT5 phosphorylation at 100 nM after 6 hrs by Western blot analysis; type: cell-based
Method in brief: (§1)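 K562 cells were exposed to 100 nM compound for 6 h. Lysates were immunoblotted for phosphorylated STAT5 and phosphorylated CrkL, which are BCR-ABL substrates, alongside phosphorylated BCR-ABL.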

[8] = biological target: T1, Bcr/Abl fusion protein (Homo sapiens); test: Inhibition of BCR-ABL in human K562 cells assessed as reduction in CrkL phosphorylation at 100 nM after 6 hrs by Western blot analysis; type: cell-based; method in brief: as §1
K562 [9] = test: Growth inhibition of human K562 cells at >= 100 nM after 48 hrs by WST-8 assay; type: functional, cell-based
Method in brief: (§2)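 Cells exposed for 48 h to a graded concentration series of compound. Growth was read per well and reported as mean ± standard deviation of triplicate (n = 3) determinations.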

KCL-22 = test: Growth inhibition of human KCL22 cells up to 1000 nM after 48 hrs by WST-8 assay; type: functional, cell-based; method in brief: as §2
MOLT-4 = test: Growth inhibition of human MOLT4 cells up to 1000 nM after 48 hrs by WST-8 assay; type: functional, cell-based; method in brief: as §2
Jurkat = test: Growth inhibition of human Jurkat cells up to 1000 nM after 48 hrs by WST-8 assay; type: functional, cell-based; method in brief: as §2
K562 [10] = test: Growth inhibition of human K562 cells up to 1000 nM after 48 hrs by WST-8 assay; type: functional, cell-based; method in brief: as §2

Sequence of Tyrosine-protein kinase ABL1 (P00519 whole entry): as the sequence (P00519 whole entry, looked up) above

In the case of `CN[C@@H](C)C(=O)N(C)[C@H](C(=O)N1CCC[C@H]1c1nc(C(=O)c2cccc(OCCOCCOCCNC(=O)C3CCN(c4ncc(C(=O)Nc5ccc(OC(F)(F)Cl)cc5)cc4-c4ccn[nH]4)C3)c2)cs1)C1CCCCC1` (stereo partly specified), the IC50 [1] is reported as 340 nM, the IC50 [2] is reported as > 1000 nM and the IC50 [3] is reported as > 1000 nM. For the same molecule, the IC50 [4] was > 1000 nM and the fold change (FC) [5] was 102.

For `COC(=O)C1CCN(c2ncc(C(=O)Nc3ccc(OC(F)(F)Cl)cc3)cc2-c2ccn[nH]2)C1` (stereo unspecified), the IC50 [1] was 35 nM, the fold change (FC) [6] was 92 and the inhibition [7] was “Active”. For the same molecule, the inhibition [8] was “Active”.

For `CN[C@@H](C)C(=O)N[C@H](C(=O)N1CCC[C@H]1c1nc(C(=O)c2cccc(OCCOCCOCCNC(=O)C3CCN(c4ncc(C(=O)Nc5ccc(OC(F)(F)Cl)cc5)cc4-c4ccn[nH]4)C3)c2)cs1)C1CCCCC1` (stereo partly specified), the IC50 [1] was 360 nM, the IC50 [2] was 86 nM and the inhibition [7] was “Active”. The inhibition [8] was “Active”, the “growth inhibition (GI)” value (K562 [9]) was “Active” and the “growth inhibition (GI)” value (KCL-22) was “Active”. The “growth inhibition (GI)” value (MOLT-4) was “inactive” and the “growth inhibition (GI)” value (Jurkat) was “inactive”.

With `CN[C@@H](C)C(=O)N[C@H](C(=O)N1CCC[C@H]1c1nc(C(=O)c2cccc(OCCOCCOCCNC(=O)c3cccc(-c4cc(Nc5ccc(OC(F)(F)F)cc5)ncn4)c3)c2)cs1)C1CCCCC1` the IC50 [1] was 2000 nM and the IC50 [2] was 220 nM.

`CN[C@@H](C)C(=O)N[C@H](C(=O)N1CCC[C@H]1c1nc(C(=O)c2cccc(OC)c2)cs1)C1CCCCC1` was tested, and the IC50 [2] was 4.8 nM and the “growth inhibition (GI)” value (K562 [10]) was “inactive”.
